Three compounds from paper PMC6921677 (ACS Omega, 2019) can be followed below.

One assay has as its system CAL-27 (oral cancer). Nature of the assay: MTT cell cytotoxicity assay, CAL-27. The format is cell-based. To be noted: Homo sapiens, CAL-27, 48 h, read-out: CAL-27 IC50 ± S.D. In short, it runs like this:
(§1)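 Cells maintained in high-glucose DMEM with 2 mM L-glutamine, 10% FBS and 1% antibiotics, passaged before 70% confluency. Seeded at 10 000/well, left overnight at 37 °C, washed, then exposed to a range of test compound concentrations for 48 h. MTT (0.5 mg/mL as added) for 4 h, formazan dissolved in DMSO, OD 570 nm. IC50 fitted from percent inhibition.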

In assay [1] the test system is NIH-3T3 (mouse normal fibroblast). In words: MTT cell cytotoxicity assay, NIH-3T3. It is filed as cell-based. As to conditions: read-out: NIH-3T3 IC50 ± S.D. In short, it runs like this: as §1
Background: Tetrazolium assays rely on reduction of a dye to a coloured formazan, in cell work by metabolically active cells.

A further assay relates to NCI-H460 (lung cancer). In words: MTT cell cytotoxicity assay, NCI-H460. It is filed as cell-based. To be noted: Homo sapiens, NCI-H460, 48 h, read-out: NCI-H460 IC50 ± S.D. The procedure, abridged: as §1
Assay [2] deals with K. pneumoniae (ATCC 13882). In words: crystal violet biofilm inhibition assay, K. pneumoniae. The format is cell-based, Klebsiella pneumoniae. As to conditions: for K. pneumonia % inhibition ± S.D: biofilm inhibition at 250 μM; for K. pneumonia MBIC dose: biofilm inhibitory concentration, 24 h, crystal violet. The procedure, abridged:
(§2)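 Strains cultured in tryptone soya broth or agar. Test compound twofold serially diluted (500–1 μM) in TSB and inoculated at 5 x 10^5 CFU/mL. Incubated 24 h at 37 °C. Medium discarded and wells washed with sterile water, then stained with 0.1% w/v crystal violet for 15 min. Washed and air-dried; bound dye taken up in 30% v/v acetic acid. A590 gave percent biofilm inhibition.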

The subject of a further assay is S. aureus (NCTC 6571). Nature of the assay: crystal violet biofilm inhibition assay, S. aureus. It is filed as cell-based, Staphylococcus aureus. To be noted: biofilm inhibition at 500 μM. The procedure, abridged: as §2
The subject of assay [3] is A. baumannii (ATCC 19606). In words: crystal violet biofilm inhibition assay, A. baumannii. To be noted: for A. baumannii MBIC dose: biofilm inhibitory concentration, 24 h, crystal violet. The format is cell-based, Acinetobacter baumannii. In short, it runs like this:
as §2

A further assay relates to E. coli (ATCC 25922). Nature of the assay: crystal violet biofilm inhibition assay, E. coli. The format is cell-based, Escherichia coli. To be noted: for E. coli % Inhibition ± S.D: biofilm inhibition at 250 μM; for E. coli MBIC dose: biofilm inhibitory concentration, 24 h, crystal violet. The procedure, abridged:
as §2

Like-named read-outs stand apart in the source and are kept apart here.

As usually defined, the IC50 is the point on the concentration scale where inhibition reaches its midpoint.

Consider `O=c1[nH]cc(F)c(=O)[nH]1` [5-fluorouracil], for which the half-maximal inhibitory concentration (IC50) was 2.41 ± 0.89 µM in the assay with CAL-27 (oral cancer); over 100 µM in assay [1] (Mus musculus, NIH3T3, 48 h); 4.54 ± 1.67 µM with NCI-H460 (lung cancer).

Consider `O.O.O=C([O-])Cc1ccccc1Nc1c(Cl)cccc1Cl.[Li+].c1cnc2c(c1)ccc1cccnc12` [Complex 3, [Li(phen)(H2O)2][dcf]], for which, in assay [2], the “K. pneumonia % inhibition ± S.D” value turned out to be 77.91 ± 0.062% and the “K. pneumonia MBIC dose” value stood at 250 µM. Also, the “S. aureus % Inhibition ± S.D” value in the assay on S. aureus (NCTC 6571) is on record as 3.306 ± 0.166%. Besides, the “A. baumannii % Inhibition ± S.D” value in assay [3] (biofilm inhibition at 125 μM) is 87.924 ± 0.073%. The “A. baumannii MBIC dose” value in assay [3] stood at 125 µM. Also, in assay [1] (MTT, 48 h treatment, normal mouse fibroblast), the half-maximal inhibitory concentration (IC50) is 135 ± 4.96 µM. Moreover, in the assay on E. coli (ATCC 25922), the “E. coli % Inhibition ± S.D” value is on record as 76.22 ± 0.026% and the “E. coli MBIC dose” value worked out at 250 µM.

For the compound `O.O.O.O.O=C([O-])Cc1ccccc1Nc1c(Cl)cccc1Cl.O=C([O-])Cc1ccccc1Nc1c(Cl)cccc1Cl.[K+].[K+].c1cnc2c(c1)ccc1cccnc12.c1cnc2c(c1)ccc1cccnc12` [Complex 2, [K2(phen)2(dcf)2(H2O)4]], in assay [2], the “K. pneumonia % inhibition ± S.D” value is recorded as 77.26 ± 0.063% and the “K. pneumonia MBIC dose” value amounted to 250 µM. Besides, the “S. aureus % Inhibition ± S.D” value in the assay with S. aureus (NCTC 6571) is on record as “–1.497 ± 0.288%”. The “A. baumannii % Inhibition ± S.D” value in assay [3] (biofilm inhibition at 250 μM) is 86.158 ± 0.068%. Besides, the “A. baumannii MBIC dose” value in assay [3] was determined as 250 µM. Further, in the assay on E. coli (ATCC 25922), the “E. coli % Inhibition ± S.D” value was 72 ± 0.091% and the “E. coli MBIC dose” value stood at 250 µM.
